Results of several laboratories.
Target: Inhibitor of nuclear factor kappa-B kinase subunit alpha (CHUK, Homo sapiens, UniProt O15111)
Sequence (O15111 1-745, as in one of the studies): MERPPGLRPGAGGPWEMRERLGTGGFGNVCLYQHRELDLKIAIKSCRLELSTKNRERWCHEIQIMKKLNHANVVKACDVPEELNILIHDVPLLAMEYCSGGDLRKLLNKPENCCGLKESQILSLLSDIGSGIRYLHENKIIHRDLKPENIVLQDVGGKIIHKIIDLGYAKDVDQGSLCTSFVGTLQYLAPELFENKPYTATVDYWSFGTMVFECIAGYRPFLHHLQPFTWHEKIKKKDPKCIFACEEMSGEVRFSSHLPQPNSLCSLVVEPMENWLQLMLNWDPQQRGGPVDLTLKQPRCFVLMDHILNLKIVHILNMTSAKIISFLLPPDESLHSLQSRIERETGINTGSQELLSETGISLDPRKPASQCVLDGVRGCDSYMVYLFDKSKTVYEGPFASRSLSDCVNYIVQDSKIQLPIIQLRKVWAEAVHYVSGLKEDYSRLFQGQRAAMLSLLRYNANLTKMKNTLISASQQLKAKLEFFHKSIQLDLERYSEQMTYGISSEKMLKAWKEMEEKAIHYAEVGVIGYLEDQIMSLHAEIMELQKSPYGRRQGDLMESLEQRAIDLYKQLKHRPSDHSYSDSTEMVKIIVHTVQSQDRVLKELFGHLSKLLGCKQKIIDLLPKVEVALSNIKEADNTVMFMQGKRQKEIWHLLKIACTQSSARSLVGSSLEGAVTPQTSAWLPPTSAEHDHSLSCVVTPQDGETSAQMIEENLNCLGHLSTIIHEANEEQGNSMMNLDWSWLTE

`N#Cc1ccc(NC(=O)Nc2ccccc2)cc1` has a remaining binding of 85% (cell-free assay, competition with immobilised ligand; 25 µM).
With `COc1ccc2oc(-c3ccc4nc(N)oc4c3)c/c(=N\c3ccccc3NC(=O)CCN)c2c1` the remaining binding was 94% (binding; 1 µM).
For `C=CC(=O)N1CCC([C@@H]2CCNc3c(C(N)=O)c(-c4ccc(Oc5ccccc5)cc4)nn32)CC1`, the inhibition was 0% (enzyme activity, inhibitor; 1 µM).
With `C[C@H]1CC[C@H](n2c3cnccc3c3cnc(Nc4ccc5c(n4)CCN(C(=O)CO)C5)nc32)CC1` the remaining signal was 76% (cell-free assay; 1 µM).
`CCCCC(=O)Nc1ccc(-c2ccc3ncn(CCC)c(=O)c3c2)cn1` has a remaining binding of 100% (binding, competition with immobilised ligand; 0.5 µM).
`COc1ccc2[nH]c3c4[nH]c5ccc(OC)cc5c4c4c(c3c2c1)C(=O)NC4=O` has a remaining binding of 89% (binding; 1 µM).
With `C#Cc1cnc(Nc2ccnc(CO)c2)nc1Nc1ccccc1S(C)(=O)=NC#N` (centres unmarked) the remaining signal was 100% (cell-free assay; 1 µM).
`C=CC(=O)N1CCC[C@@H](n2nc(-c3ccc(Oc4ccccc4)cc3)c3c(N)ncnc32)C1` has an inhibition of 16% (enzyme activity, inhibitor; 1 µM).
